Test results published in ChEMBL document CHEMBL1817552, “Isolation, identification, and biological evaluation of HIF-1-modulating compounds from Brazilian green propolis” (Bioorg Med Chem, 2011).
Values belong to the molecule of their own block, whether it stands above or below them. Activity calls are given as the source filed them. No cut-off for these calls is given here.

What was measured:
HEK293 [1] = assay: Modulation of HIF1 expressed in HEK293 cells assessed as luciferase activity under hypoxic condition at 50 uM after 24 hrs by luminometer analysis relative to hypoxic control; format: cell-based
How it was run: (§1)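 HEK293 stable clone carrying a luciferase reporter driven by a 68-bp ENO1 hypoxia response element upstream of the SV40 promoter, seeded at 8 × 10^4 cells/well. After 24 h, compound added; 1 h later cells moved to 1% O2 hypoxia for 24 h. Luciferase read by luminometer, expressed as ratio to hypoxic control. Final DMSO 0.5%; triplicate wells.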

[2] = Antiangiogenic activity in 3-day-old embryonated chicken eggs at 300 ng/CAM measured on 7th embryonic day by CAM assay; format: functional, Gallus gallus, Egg
HCT-116 [3] = assay: Cytotoxicity against human HCT116 cells assessed as cell viability under normoxic condition at 200 uM after 24 hrs by MTT assay; format: functional
How it was run: (§2)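 HCT116 cells seeded at 6.0 × 10^3 cells/well in McCoy's 5A with 10% FBS and antibiotics, grown 24 h, then exposed to compound for 24 h under normoxia (20% O2) or hypoxia (1% O2, 94% N2, 5% CO2, 37 °C). MTT 0.5 mg/mL added for 4 h at 37 °C, cells lysed in DMSO, absorbance read at 570 nm. Final DMSO 1.0% (v/v).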

HCT-116 [4] = assay: Cytotoxicity against human HCT116 cells assessed as cell viability under hypoxic condition at 50 uM after 24 hrs by MTT assay; format: functional; how it was run: as §2
HCT-116 [5] = assay: Cytotoxicity against human HCT116 cells assessed as cell viability under normoxic condition at 50 uM after 24 hrs by MTT assay; format: functional
HCT-116 [6] = assay: Cytotoxicity against human HCT116 cells assessed as cell viability under hypoxic condition at 50 uM after 7 days by clonogenic assay; format: functional
HCT-116 [7] = assay: Cytotoxicity against human HCT116 cells assessed as cell viability under normoxic condition at 50 uM after 7 days by clonogenic assay; format: functional
HCT-116 [8] = assay: Cytotoxicity against human HCT116 cells assessed as cell viability under normoxic condition at 100 uM after 24 hrs by MTT assay; format: functional; how it was run: as §2
[9] = Solubility of the compound in dimethylsulfoxide; format: physicochemical
HCT-116 [10] = assay: Cytotoxicity against human HCT116 cells assessed as cell viability under hypoxic condition at 200 uM after 24 hrs by MTT assay; format: functional; how it was run: as §2
HCT-116 [11] = assay: Cytotoxicity against human HCT116 cells assessed as cell viability under normoxic condition at 200 uM after 7 days by clonogenic assay; format: functional
How it was run: (§3)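 HCT116 cells plated at 3.0 × 10^2 cells per dish and treated 24 h under normoxia (20% O2) or hypoxia (1% O2). On day 7 colonies were washed with PBS, fixed in methanol 30 min at room temperature, stained with Giemsa over 3 h, then counted.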

HCT-116 [12] = assay: Cytotoxicity against human HCT116 cells assessed as cell viability under hypoxic condition at 200 uM after 7 days by clonogenic assay; format: functional; how it was run: as §3
[13] = molecular target: T1, Hypoxia inducible factors; HIF-1-alpha, HIF-2-alpha (Homo sapiens) (UniProt Q16665+Q99814); assay: Inhibition of HIF1-dependent HK2 mRNA expression in human HCT116 cells under hypoxic condition at 50 uM after 24 hrs by RT-PCR analysis; format: cell-based; conditions: HCT-116
How it was run: (§4)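 HCT116 cells seeded at 1 × 10^6 per dish in McCoy's 5A/10% FBS, grown 24 h, then treated 24 h under hypoxia (1% O2) or normoxia. Total RNA extracted directly after treatment. Real-time RT-PCR run as 95 °C 30 s, then 40 cycles of 95 °C 5 s and 60 °C 30 s. Normalized to 18S rRNA, relative expression by 2^-ΔΔCT; mean ± SD.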

[14] = Modulation of HIF1 expressed in HEK293 cells assessed as luciferase activity under hypoxic condition after 24 hrs by luminometer analysis; format: cell-based; conditions: HEK293, 24 h
[15] = molecular target: T1, Hypoxia inducible factors; HIF-1-alpha, HIF-2-alpha (Homo sapiens); assay: Inhibition of HIF1-dependent GLUT1 mRNA expression in human HCT116 cells under hypoxic condition at 50 uM after 24 hrs by RT-PCR analysis; format: cell-based; conditions: HCT-116; how it was run: as §4
HCT-116 [16] = assay: Inhibition of HIF1alpha expression in human HCT116 cells under hypoxic condition after 4 hrs by immunoblotting; format: functional, cell-based
How it was run: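 HCT116 cells at 4 × 10^6 per dish, grown 24 h, then exposed 4 h under hypoxia (1% O2) or normoxia (20% O2). Lysed on ice in Tris/SDS/deoxycholate buffer with protease and phosphatase inhibitors; 120 µg protein per lane on 7% SDS-PAGE. Probed with mouse anti-human HIF-1α (1:500) and β-actin control; HRP secondary, chemiluminescence quantitation.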

[17] = molecular target: T1, Hypoxia inducible factors; HIF-1-alpha, HIF-2-alpha (Homo sapiens); assay: Inhibition of HIF1-dependent VEGFA mRNA expression in human HCT116 cells under hypoxic condition at 50 uM after 24 hrs by RT-PCR analysis; format: cell-based; conditions: HCT-116; how it was run: as §4
HCT-116 [18] = assay: Cytotoxicity against human HCT116 cells assessed as cell viability under normoxic condition after 24 hrs by MTT assay; format: functional, cell-based; conditions: HCT-116, 24 h; how it was run: as §2
HEK293 [19] = assay: Modulation of HIF1 expressed in HEK293 cells assessed as luciferase activity under hypoxic condition at 30 uM after 24 hrs by luminometer analysis relative to hypoxic control; format: cell-based; how it was run: as §1

Structure (SMILES): CC(C)=CCc1cc(/C=C/C(=O)O)cc(CC=C(C)C)c1O [ARTEPILLIN]
Ratio (HEK293 [1]): 1.09 | inhibition (INH) [2]: 80.9% | Activity (HCT-116 [3]): 53.3%

Structure (SMILES): COc1ccc(-c2oc3cc(O)cc(O)c3c(=O)c2O)cc1 [KAEMPFERIDE]
Activity (HCT-116 [4]): 173.3% | Activity (HCT-116 [5]): 102.5% | inhibition (INH) [2]: 39.5% | Activity (HCT-116 [6]): 87.6% | Activity (HCT-116 [7]): 79.9%

Structure (SMILES): O=C(O)/C=C/c1ccc(O)cc1 [COUMARIC ACID]
Ratio (HEK293 [1]): 0.93 | Activity (HCT-116 [8]): 99.3%

Structure (SMILES): C=CCc1cc(/C=C/C(=O)O)ccc1O
Ratio (HEK293 [1]): 0.9 | Activity (HCT-116 [8]): 98.4%

solubility [9]: Insoluble
Structure (SMILES): C=C(C)[C@@H]1CC[C@]2(C)CC[C@]3(C)[C@H](CC[C@@H]4[C@@]5(C)CC[C@H](OC(=O)C[C@H](O)CCCCCCCCCCCCC)C(C)(C)[C@@H]5CC[C@]43C)[C@@H]12

Structure (SMILES): CC(C)(C)c1cc(/C=C/C(=O)O)cc(C(C)(C)C)c1O
Ratio (HEK293 [1]): 0.77 | Activity (HCT-116 [8]): 108.4%

inhibition [13]: Active | IC50 [14]: 25.6 µM | inhibition [15]: Active | inhibition [17]: Active
Structure (SMILES): CC(C)=CCc1cc(/C=C/C(=O)O)ccc1O [DRUPANIN]
Activity (HCT-116 [10]): 146% | Ratio (HEK293 [1]): 0.36 | Activity (HCT-116 [11]): 105.8% | inhibition (INH) [2]: 84.3% | Activity (HCT-116 [12]): 101.2% | Activity (HCT-116 [3]): 127.1% | inhibition (HCT-116 [16]): Dose-dependent effect

Structure (SMILES): COC(=O)/C=C/c1ccc(O)c(CC=C(C)C)c1 [PLICATIN B]
IC50 (HCT-116 [18]): 10.6 µM

Structure (SMILES): COC(=O)/C=C/c1ccc(OC)c(CC=C(C)C)c1 [PALICATIN B METHYL ETHER]
IC50 (HCT-116 [18]): 37.6 µM | Ratio (HEK293 [19]): 1.17

Structure (SMILES): O=C(O)/C=C/c1ccc(OC(=O)CCc2ccccc2)cc1
Ratio (HEK293 [1]): 1.08

Structure (SMILES): COc1ccc(-c2oc3cc(O)c(OC)c(O)c3c(=O)c2O)cc1 [BETULETOL]
Activity (HCT-116 [4]): 86.8% | Activity (HCT-116 [5]): 69% | inhibition (INH) [2]: 46.7% | Activity (HCT-116 [6]): 90.3% | Activity (HCT-116 [7]): 96.8%

inhibition [13]: Active | IC50 [14]: 77.4 µM | inhibition [15]: Active | inhibition [17]: Active
Structure (SMILES): CC(C)=CCc1cc(/C=C/C(=O)O)ccc1OC(=O)CCc1ccccc1 [BACCHARIN]
Activity (HCT-116 [10]): 69.4% | Ratio (HEK293 [1]): 0.52 | Activity (HCT-116 [11]): 74.8% | inhibition (INH) [2]: 83.2% | Activity (HCT-116 [12]): 74% | Activity (HCT-116 [3]): 58.2% | inhibition (HCT-116 [16]): Dose-dependent effect

Structure (SMILES): COc1ccc(/C=C/C(=O)O)cc1CC=C(C)C
Ratio (HEK293 [1]): 0.82 | Activity (HCT-116 [8]): 95.7%
